From the EternaBench riboswitch data

System: MS2 coat protein
Experiment: apparent Kd, MS2 coat protein; higher = weaker binding; RNA-MaP array; FMN 200 µM where present
In short: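 Stalled E. coli RNA polymerase produced the designs on Illumina sequencing-chip clusters. SNAP-549-labelled MS2 coat protein was added from 0.7 or 1.5 nM, doubling to 3 µM, without and then with constant ligand, in 100 mM Tris-HCl pH 7.5, 80 mM KCl, 4 mM MgCl2, BSA, DTT, yeast tRNA and Tween-20. The apparent Kd is the median of filtered per-cluster fits of green signal normalised to red-channel RNA signal and control-cluster median Fmax.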

[1] = designed as: OFF switch for flavin mononucleotide, no ligand
[2] = ligand present: flavin mononucleotide, designed as: OFF switch for flavin mononucleotide
[3] = designed as: ON switch for flavin mononucleotide, no ligand
[4] = ligand present: flavin mononucleotide, designed as: ON switch for flavin mononucleotide

| Sequence | apparent Kd [1] [nM] | apparent Kd [2] [nM] | apparent Kd [3] [nM] | apparent Kd [4] [nM] |
| --- | --- | --- | --- | --- |
| AAGAAGUCAGGAUAUCGUGCUCGUCACUUGCGUGAUGAGUACGAGAAGGGACAUGAGGAUCACCCAUGUAAAGA | 52.4 | 52.5 | – | – |
| AGAAAGAAGCAAGGAUAUUGUAAGGUUAAUGUACAAGAAGGUGCUGUUUAUGUCUCUUAACAUGAGGAUCACCCAUGUUUUGGU | – | – | 19.2 | 18.8 |
| UAAGAUUAUGUAGGAUAUGGUUAUCUAUGUCUAGUUACUAGACAUAGAUAACCAGAAGGACAUGAGGAUCACCCAUGUUGAACG | 7.73 | 16.9 | – | – |
| CAAGGGCAUGAGAAGGCAUAAUAUAUAAUACCACAUGUUUACAUGAGGAUCACCCAUGUUACCUAUGAGGAUAUCAUGCCUACA | 14.4 | 12.9 | – | – |
| UAUGUUUCGCAGAAGGGAACGGUUUAUAACAAUUCAGGAUAUGCGACAUGAGGAUCACCCAUGUAGCAGUAUAUAGGGUUGAAU | 7.5 | 45.9 | – | – |
| AUUAAGCAGCAGGAUAUAAUUAUCUGAAGGUGGUUAGAAGGGCUGACAUGAGGAUCACCCAUGUGCUCUUCGUG | 16.2 | 32.2 | – | – |
| GGAUGAUUAAUAGGAUAUUAUUUGUAAUUUGGUUAAGAAGGAUUAAUGAUUUAAACGACCUGUUACAUGAGGAUCACCCAUGUU | – | – | 95.5 | 74.1 |
| CUUUUGUGAGGAUAUCAGGUGUGCUAGCGUACUGGUACAUCUGAGAAGGCACAUGAGGAUCACCCAUGUUCCUC | 42.2 | 238 | – | – |
| CGAUCGUUGCAGAAGGUUAAAAUUUUAUCUACAUGUUUAACAUGAGGAUCACCCAUGUUUAUGAUGAAGGAUAUGCAAGGGUCG | 6.76 | 6.18 | – | – |
| GAGUGGAAGUAAGGAUAUAUAAUGAUAAUCACAGUAGAAGGUACUAACAUGAGGAUCACCCAUGUAGGACUAUACCAGAGAGGG | – | – | 17.4 | 16 |
| GCAGGAAAACUUGGUACAUGAGGAUCACCCAUGUAAAGCGGCAGAAGGGCGAUGUUAUGUAUAACGCAGGAUAUGCAGCGGAAU | – | – | 46.4 | 18.1 |
| CGGUUUCACAUUUUAGUGAUUUAUACAGAAGGCCAUACACAUGAGGAUCACCCAUGUCAGGAAUUGGAGGAUAUGUUAUUGACG | – | – | 6.1 | 4.4 |
| GUCAUACAUGAGGAUCACCCAUGUAAGGAUAUGCUAGCGGUCGGAAGACUGACUGCUAGCAGAAGGUACAUGAU | 67.1 | 92.5 | – | – |
| GUGUAGUCAGGAUAUACAGAGGAAGAUAAUACAAUAUAAGUACAUGAGGAUCACCCAUGUAGAAGGGACAGUGU | 30.8 | 32.4 | – | – |
| AGAGUUUCGUUGUGACCCAUUCACAUGAGGAUCACCCAUGUAGAGGAUAUAGGUCACCACGGUACCUAGAAGGCUACAGGUGUG | 13.4 | 15.5 | – | – |
| AAUUUACAUGAGGAUCACCCAUGUGAGGAUAUAUAUAUAUGCUUGUUAUUGCGUGUGUGUAGAAGGCGCGUGAU | 21.1 | 21 | – | – |
| AUCCGACAUGAGGAUCACCCAUGUCAGGAUAUGGACUGACACCGAAAGGAUGGAGGAACCAGAAGGGACUGGGC | 32.5 | 47.8 | – | – |
| UGUUGUUCAGGAUAUGAUGUUUUAUACAUGAGGAUCACCCAUGUGGGUCCUGAUUUGGCGUCAGAAGGGAAUGUUG | 108 | 222 | – | – |
| AGAUGACAAAGUCAUCUCGCUUUGACAUGAGGAUCACCCAUGUAGGAUAUAUUACUCAAAGAGUAAUAGAAGGACAUGUUUCUG | 72.7 | 163 | – | – |
| GCGUCAGAAUUAAUUGUGACAGGCAGAAGGCUAUAUCUUAUGUUAGACAUGAGGAUCACCCAUGUAGAGGAUAUGCAGUUACAC | 7.77 | 17 | – | – |
| CGAUGACACAGUCAUCCAAUACGAACAUGAGGAUCACCCAUGUAGGAUAUGCUACUCACAGAGUAGCAGAAGGACAUGUGCCUU | 41.4 | 182 | – | – |
| GAAUUAAAGAUCCAAUUUUACAACAUGAGGAUCACCCAUGUGCAGGAUAUCGUGUGUUUUAUAUUCGAGAAGGGCAAAUACAUU | 100 | 187 | – | – |
| CGGUCACAUGAGGAUCACCCAUGUACCUACGCGAUGAAGUCGCAGGAUAUCCAUUACUUUACGUAGGAGAAGGGUGACGCUCGC | – | – | 51.1 | 34 |
| UGGUACUAGGGAGGAUAUGGGAAGAUACAUGAGGAUCACCCAUGUUUAACAAUGCCGAGAGGCAACUAGAAGGCCCUAGUACCU | – | – | 227 | 15.5 |
| GGGAUAGGAGGAUAUGUUCUAGCUCACAUGAGGAUCACCCAUGUGGUGUCCGUUGGUAGCGCAGAAGGCUUACCUA | 792 | 662 | – | – |
| GAAUAAUUGAUCCUUUUUUAUUACAUGAGGAUCACCCAUGUGCAGGAUAUCGAUUGUUUUAGUUUCGAGAAGGGCAAGAACUGU | 219 | 255 | – | – |
| UAUAUGUGAGGAUAUCAGGUGUGCUAGCGAACUGGUACAUCUGAGAAGGCACAUGAGGAUCACCCAUGUAUCUU | 27.7 | 105 | – | – |
| UGGUGAAGUGUAGGAUAUGGAGGUGGGUUUUGGCCAGAAGGACAUGAGGAUCACCCAUGUGGUAGAGGGUUGGCGGUGGCCCGU | 16 | 13.7 | – | – |

| Sequence | apparent Kd [1] [nM] | apparent Kd [2] [nM] | apparent Kd [3] [nM] | apparent Kd [4] [nM] |
| --- | --- | --- | --- | --- |
| GUAGCAUACCGAGGAUAUUCCGGGCAUAAAUAAACAUGAGGAUCACCCAUGUGGCGAAAGCCUAGGGAGAAGGCGGAAUGCUAC | – | – | 15.2 | 13.6 |
| UUGCUACAUGAGGAUCACCCAUGUCAGGAUAUAGUGUAUAGCGUGGAAGCUCUGUCGAUUAGAAGGGACUGUCU | 23.7 | 25.2 | – | – |
| AUCAUGUAAGGAUAUCUUACAUGUGACGAAAGUCACAGUUAAGAGAAGGUACAUGAGGAUCACCCAUGUAUAAC | 27.4 | 54.9 | – | – |
| AUAGGCCUAGGAUAUACAUGAGGAUCACCCAUGUUAAUACUUCAAUCAUGAUAAACGUGUAGAAGGAGGAAUAA | 25.8 | 26.1 | – | – |
| GUCAGCUCGUGAGGAUAUACAUGUGCUGGAUACAGCACUAAAGAUUUCACAUGAGGAUCACCCAUGUAGAAGGCACGAGCUGAU | 16.9 | 38 | – | – |
| GUUUGUUAUUAGAAGGUGCCAGCGAGAGCUGCACAUGAGGAUCACCCAUGUUGUCGGUGACGACGCAAGGAUAUGGUGGUGGAU | – | – | 715 | 169 |
| UUUAAGUCAGGAUAUCGUUAAUUUAAUUAUUUAUUUUAGUUCGAGAAGGGACAUGAGGAUCACCCAUGUAAUUU | 40.5 | 63.1 | – | – |
| AAGAGGUCAGGAUAUACGGAGAGAGGGAGUUGGUGAGGGUAACAUGAGGAUCACCCAUGUAGAAGGGACUAAGA | 22.4 | 24.7 | – | – |
| GGAGACCUCACAGGAUAUGCUGGACUUUGUCCAGCAGAAGGGUGGACAUGAGGAUCACCCAUGUGGUCUUCCAAAAUAUUUAAU | – | – | 728 | 139 |
| GUGCGCGGCUAGGAUAUUGUGGGUUUUUGUCUGCGAGAAGGUGCCACAUGAGGAUCACCCAUGUGGUGUUGCUC | 24.1 | 30 | – | – |
| GUAAAGUGAGGAUAUGGUAAAGUAAGUAUUUAGUAAGUAAUCCAGAAGGCACAUGAGGAUCACCCAUGUAAAUG | 29.3 | 35.8 | – | – |
| AGUGUCAUCGAGAAGGCCUUGACAUGAGGAUCACCCAUGUUAUAACAUGGGAGGAUAUCGAUGAUACAGCUACGUUUCGUAGCA | – | – | 509 | 46.7 |
| CAGCGAAAGCUGAAUCUGUAGAGAGAGGAUAUACAAGAAUAAGUCCAUACAUGAGGAUCACCCAUGUAGAAGGCUCUCUACAGU | 7.28 | 25.4 | – | – |
| GCAAAGCCUGACAUGAGGAUCACCCAUGUUAGAUUGUUAUGUCAGGAUAUUGUCUAGCCACUAGACAAGAAGGGAUGCUUUGCU | – | – | 384 | 32.9 |
| GUCAGCUCGUGAGGAUAUACAACACUGCUUCGGCAGUGUAUUAAGAUUACAUGAGGAUCACCCAUGUAGAAGGCACGAGCUGAU | 5.01 | 6.95 | – | – |
| UUAUUGUAUGUAGGAUAUGCAUAUUAUUAUUAUGCAGAAGGACAUGAGGAUCACCCAUGUAUAUUAUUAUUAUAUAUUAUAUAU | 32.3 | 60.9 | – | – |
| CCAUUUACUGAGGAUAUUGCAUCACCCGACUGAUAAGAAGGCAGAACAUGAGGAUCACCCAUGUGGGUACUCAC | 73.7 | 105 | – | – |
| CGUAGGAUCCAGAAGGCAUGAACAUGAGGAUCACCCAUGUGAAAAGACAUGAGGAUAUGGAUCCUACGAAAAGUGCGAAAGCAC | – | – | 5.53 | 5.47 |
| GUACCUUAUGAGAAGGCGAUCAUGAAACAUGAUCGAGGAUAUCAUGUAAACAUGAGGAUCACCCAUGUAUGGGUAUUAUGGUAU | – | – | 43.9 | 11.3 |
| UCGAAAAUGCAAGGAUAUCAAUUAUAGCUAAAUUAGACAUGAGGAUCACCCAUGUAAAUAUGGAGUGAGAAGGUGCAAUAAUUU | – | – | 453 | 174 |
| AAGCACAGAGGAUAUACAUGGGUAAAAAAAAAAAAAAAAAAACAUGAGGAUCACCCAUGUAGAAGGCUGUGCAA | 81.6 | 67 | – | – |
| UAUAGGCUAGGAUAUACAACACUUGGUUCGAAUGUUUGGAGACAUGAGGAUCACCCAUGUAGAAGGAGCAUUUC | 64.8 | 190 | – | – |
| UAGAAGUCAGGAUAUGCAUGGCGGGACUUGCGUCGUGGCGUGCAGAAGGGACAUGAGGAUCACCCAUGUAAAGG | 159 | 265 | – | – |
| CCUAGUUGGUAAGGAUAUCCUACACUGUUCUGACCCGUGCAAGCUACAUGAGGAUCACCCAUGUGGGAGAAGGUGCGUCAACGU | 12.7 | 11.9 | – | – |
| AACUUACAUGAGGAUCACCCAUGUGAGGAUAUAUAAAUAUAUAUGUUAUUGUAUGUUUGUAGAAGGCGCGUGAU | 52.2 | 51.2 | – | – |
| AUCGGUCCGUAGAAGGGUGACAUGAGGAUCACCCAUGUGCCGUGUGCAUUUAUGCCUCCACGGCCACAGGAUAUACGGAGUUGA | – | – | 80.1 | 39.1 |
| AGAGGUCGCACAGGAUAUCAUACAUGAGGAUCACCCAUGUCAGAAAACAAAUGAGAAGGGUGCGCGUUAAUCGCUUGUGAAGAA | – | – | 16.7 | 4.8 |
